These results are taken from publication PMC7134334 (Neuropharmacology, 2016).

The structures appear in SMILES notation.

Assay [1] deals with T1, Kv3.1 (Homo sapiens, UniProt P48547).
T1 sequence (P48547 1-511): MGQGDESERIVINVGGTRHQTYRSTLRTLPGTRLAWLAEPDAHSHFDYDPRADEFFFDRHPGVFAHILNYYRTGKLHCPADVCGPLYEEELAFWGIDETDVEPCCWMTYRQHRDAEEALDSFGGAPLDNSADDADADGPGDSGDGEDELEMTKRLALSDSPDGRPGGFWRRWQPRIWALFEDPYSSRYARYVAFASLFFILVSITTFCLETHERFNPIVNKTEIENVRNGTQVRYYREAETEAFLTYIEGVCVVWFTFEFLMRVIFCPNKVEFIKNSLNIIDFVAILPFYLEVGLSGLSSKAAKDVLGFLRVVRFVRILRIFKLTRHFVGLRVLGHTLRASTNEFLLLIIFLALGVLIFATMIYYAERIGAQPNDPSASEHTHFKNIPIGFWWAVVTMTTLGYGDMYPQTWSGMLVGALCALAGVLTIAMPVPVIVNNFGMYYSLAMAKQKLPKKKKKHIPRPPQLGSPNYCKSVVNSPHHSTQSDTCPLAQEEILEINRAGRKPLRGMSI
Kind of assay: Patch-clamp current inhibition by gambierol, WT Kv3.1 in Ltk− cells. The class given is cell-based. The settings on record: read-out: IC50 (concentration that induces 50% current inhibition); WT Kv3.1 expressed in Ltk− cells; mean ± SEM. The method, boiled down:
(§1)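 Ltk− mouse fibroblasts (DMEM, 10% horse serum) transiently PEI-transfected with 15–200 ng cDNA, recorded ~20–28 h later at 20–23 °C. Bath (mM): NaCl 130, KCl 4, CaCl2 1.8, MgCl2 1, HEPES 10, glucose 10, pH 7.35. Pipette: KCl 110, K4BAPTA 5, K2ATP 5, MgCl2 1, HEPES 10, pH 7.2. Fast-perfused, final DMSO ≤0.5%. Fraction of current left at +40 mV Hill-fitted for IC50. Cells with >5 mV voltage error excluded. Mean ± SEM over cells.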
A general note: In patch-clamp work, channel activity is measured electrically.

The subject of assay [2] is Kv3.1_S1-S4_2.1. In words: Patch-clamp current inhibition by gambierol, Kv3.1_S1-S4_2.1 chimera. The settings on record: read-out: IC50 (concentration that induces 50% current inhibition); Kv3.1_S1-S4_2.1 in Ltk− cells; n = 4. The format is cell-based. The method, boiled down:
as §1

Assay [3] deals with Kv3.1_S1-S3a_2.1. Kind of assay: Patch-clamp current inhibition by gambierol, Kv3.1_S1-S3a_2.1 chimera. The format is cell-based. The settings on record: read-out: IC50 (concentration that induces 50% current inhibition); Kv3.1_S1-S3a_2.1 in Ltk− cells; n = 3. The method, boiled down:
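Ltk− mouse fibroblasts (DMEM, 10% horse serum) transiently PEI-transfected with channel cDNA and patch-clamped 20–28 h later at 20–23 °C. Bath (mM): NaCl 130, KCl 4, CaCl2 1.8, MgCl2 1, HEPES 10, glucose 10, pH 7.35; pipette KCl-based with BAPTA, ATP, pH 7.2. Toxin perfused from DMSO stock (final DMSO ≤0.5%). Remaining current at +40 mV Hill-fitted for IC50; mean ± SEM over cells.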

In assay [4] the test system is Kv3.1_S3b-S4_2.1. Kind of assay: Patch-clamp current inhibition by gambierol, Kv3.1_S3b-S4_2.1 chimera. The format is cell-based. The settings on record: read-out: IC50 (concentration that induces 50% current inhibition); Kv3.1_S3b-S4_2.1 in Ltk− cells; n = 4. The method, boiled down: as §1
The test system of assay [5] is Kv2.1 V404T_S3b-S4_3.1. In words: Patch-clamp current inhibition by gambierol, Kv2.1 V404T_S3b-S4_3.1 chimera. The format is cell-based. The method, boiled down: as §1
The target in assay [6] is T1, Kv3.1. Particulars: ref Kopljar et al., 2013; cited from earlier work.
The test system of assay [7] is WT Kv3.1 channels and VSD chimeras (S1-S4, S1-S3a, S3b-S4). The format is cell-based. Particulars: block calculated at depolarizing potentials of V1/2 +30 mV.

With `C=CC/C=C\C=C/[C@H]1O[C@H]2C[C@H]3O[C@H]4CC[C@H]5O[C@H]6C[C@@]7(C)O[C@@]8(C)[C@@H](O)C[C@H](CCCO)O[C@@H]8C[C@@H]7O[C@@H]6C[C@@H]5O[C@]4(C)C[C@]3(C)O[C@@H]2C=C[C@]1(C)O` [gambierol, Gambierol], the IC50 in assay [1] was determined as 1.2 ± 0.2 nM; in assay [2], 280 ± 40 nM; in assay [3] it was 1.9 ± 0.2 nM; in assay [4], 143 ± 28 nM; in assay [5] (read-out: IC50 (concentration that induces 50% current inhibition), Kv2.1 V404T_S3b-S4_3.1 in Ltk− cells, n = 3) it was 900 ± 41 nM. In addition, the “fold difference compared to the Kv2.1 V404T mutant” value in assay [5] (Kv2.1 V404T_S3b-S4_3.1 vs previously reported Kv2.1 V404T value) is ~ 2 fold. In addition, the “shift of the voltage dependence of activation to more positive potentials” value in assay [6] is recorded as “more than +120 mV”.

With `O=C(NCC1CCCCN1)c1cc(OCC(F)(F)F)ccc1OCC(F)(F)F` (centres unmarked) [Flecainide], the “differences in IC50 values between WT channels and chimeras” value in assay [7] is given as under 2 fold.
